CSC inhib: blocks cancer stem cells. cancer stem cell-like cells viability, luminescence. inhibition, % at 7.5 µM. actives 1.1% (n = 300,000). AID 2717; in the data active = inhibition above about 75%; tested in HMLE shEcad cells
Beta cell apopt: blocks beta cell apoptosis; AID 435005; actives 0.8% (n = 300,000); protection from apoptosis, % (test concentration not listed); INS-1E cytokine-induced death, ATP luminescence, 48 h; percent of positive-control rescue, neutral wells zero;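 active = Every replicate reaches about 75%, or at least half do and their mean reaches it too, limit read from the data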;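 also: 0% = cytokine-treated negative control wells and 100% = positive control rescue; higher means more ATP so stronger rescue from cytokine killing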
ANO1 block: mouse TMEM16A channel inhibition, primary screen; normalized B-score (activity score, 25-100; higher = stronger inhibition) at 10 µM; Q8BHY3; actives 1.2% (n = 310,000); HEK293 TMEM16A/YFP iodide influx fluorescence, ionomycin; AID 588511;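 active = ratio plate-corrected score three or more library SD toward inhibition, starting fluorescence score within five deviations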;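 also: score derived from kinetic fluorescence span divided by baseline fluorescence per well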
Target sequence (Q8BHY3 whole entry, looked up): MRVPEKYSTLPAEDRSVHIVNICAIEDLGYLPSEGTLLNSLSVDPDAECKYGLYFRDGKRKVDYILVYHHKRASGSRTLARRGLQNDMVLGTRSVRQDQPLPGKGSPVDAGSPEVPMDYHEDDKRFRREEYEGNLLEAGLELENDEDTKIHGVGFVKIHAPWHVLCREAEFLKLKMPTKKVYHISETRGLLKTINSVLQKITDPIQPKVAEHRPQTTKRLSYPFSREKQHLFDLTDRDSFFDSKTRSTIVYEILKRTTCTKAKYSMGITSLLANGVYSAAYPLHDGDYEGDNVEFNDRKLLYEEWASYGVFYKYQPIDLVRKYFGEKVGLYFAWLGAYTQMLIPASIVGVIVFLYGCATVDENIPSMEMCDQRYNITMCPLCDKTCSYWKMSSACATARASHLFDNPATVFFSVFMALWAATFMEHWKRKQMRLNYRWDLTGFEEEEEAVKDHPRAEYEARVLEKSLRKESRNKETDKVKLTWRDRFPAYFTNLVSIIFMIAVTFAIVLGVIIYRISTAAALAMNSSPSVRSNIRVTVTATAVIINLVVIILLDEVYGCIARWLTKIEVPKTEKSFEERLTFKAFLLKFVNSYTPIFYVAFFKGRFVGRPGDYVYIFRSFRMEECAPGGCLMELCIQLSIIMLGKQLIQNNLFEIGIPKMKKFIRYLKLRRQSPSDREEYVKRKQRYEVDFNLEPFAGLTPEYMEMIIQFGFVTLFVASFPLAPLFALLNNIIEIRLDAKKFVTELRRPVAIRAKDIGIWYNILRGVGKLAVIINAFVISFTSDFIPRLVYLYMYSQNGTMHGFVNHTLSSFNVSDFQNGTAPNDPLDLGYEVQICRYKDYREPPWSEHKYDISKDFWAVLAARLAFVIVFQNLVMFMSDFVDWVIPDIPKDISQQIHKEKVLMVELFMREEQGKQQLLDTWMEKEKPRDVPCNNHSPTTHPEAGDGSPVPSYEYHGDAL
MC4R barr agon: human MC4R agonism via beta-arrestin; P32245; U2OS MC4R beta-arrestin complementation, luminescence; percent of melanotan II response, DMSO zero; activation, % at 8.9 µM; actives 0.98% (n = 360,000); AID 540308;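 active = activation above a per-plate cutoff, the mean activation of sample wells on that plate plus 3 SD, cut at about 8% in these data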
MC4R antagonist: antagonists of human melanocortin 4 receptor (MC4R); MC4R-expressing cells, MTII-stimulated cAMP, LANCE TR-FRET; inhibition, % at 6.5 µM; actives 0.48% (n = 360,000);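 active = inhibition above its plate's cutoff, the mean of tested wells on that plate plus 3 SD, cut at about 29% in these data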;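 also: 0% = Melanotan II alone and 100% = Melanotan II plus saturating MCL0020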
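System: U2OS-MC4R stable cell line; Technique: Eu-cAMP/anti-cAMP TR-FRET, emission 671 nm; Repeats: single well per compound; Also added: Melanotan II; Dosing: one concentration, 6.5 µM nominal; Schedule: 30-min compound, 1-h challenge, 1-h detection, room temperature.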
ANO1 activ: activates or potentiates the mouse TMEM16A chloride channel. HEK293 TMEM16A/YFP-H148Q/I152L, iodide quench fluorescence; stronger effect = lower value. AID 623877. actives 0.3% (n = 340,000). B-score at 10 µM;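 active = fluorescence-ratio B-score plate-corrected deviation score at least 3 library SD below zero, with starting fluorescence score within 5 deviations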;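 also: channel opened by trigger with iodide after compound preincubation; score built on the fluorescence ratio of max minus min over baseline; more negative score means more quench and so TMEM16A activation or potentiation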
MC4R barr conf: human MC4R beta-arrestin agonism confirmation | shares compounds with MC4R barr agon | U2OS MC4R beta-arrestin recruitment, luminescence; scaled DMSO 0%, Melanotan II 100% | activation, % at 8.9 µM | actives 31% (n = 2,400) | AID 602192;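 active = mean activation across replicates above the hit cutoff set in the earlier primary screen, cut at about 8% in these data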
MOR DOR agonist: counter-screen for MC4R agonists: agonists of mu-delta opioid heterodimer; activation, % at 9.2 µM; shares compounds with MC4R barr agon; AID 602194; actives 5.8% (n = 2,400); U2OS PathHunter beta-arrestin, beta-gal luminescence; percent of deltorphin B response, DMSO zero;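 active = mean activation across replicates exceeds the hit threshold derived in the earlier primary screen, cut at about 18% in these data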;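 also: 100% = deltorphin B at 0.9 µM final and 0% = DMSO alone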
Active calls of the source: *; i = inactive; / = no result given. Most compounds without a hit are left out; they make up all but 3.8% or so of the library.

SMILES	CSC inhib	Beta cell apopt	ANO1 block	MC4R barr agon	MC4R antagonist	ANO1 activ	MC4R barr conf	MOR DOR agonist
COc1ccc(C(=O)COC(=O)c2cc(=O)[nH]c3ccccc23)c(OC)c1	-17	4	i	12*	-9	i	-1	2
C=CCN1C(=O)C2(NNc3ccccc3O2)c2ccccc21 (centres undefined)	-30	1	i	9.8*	2	i	10*	5
CCN(CC(=O)Nc1ccc(NC(C)=O)cc1)C(=O)/C=C/c1cn(-c2ccccc2)nc1-c1ccc(C)cc1	9	-8	i	-3	6	i	/	/
Cc1sc2ncnc(SCC(=O)c3cccs3)c2c1C	-7	-7	i	43*	-1	i	4	6
COc1ccc(F)cc1-c1cc(NC=O)c2ncc(-c3cccc(C(F)(F)F)c3)n2c1	/	/	/	10*	-23	/	6	2
O=[N+]([O-])c1cccc(N/N=C/c2cc([N+](=O)[O-])ccc2O)c1	1	/	i	11*	-10	i	-6	3
COc1ccc(CNCc2cc3c(C(C)(C)C)nn(-c4ccccc4)c3[nH]c2=O)cc1	-7	-6	i	15*	10	i	14*	12
Cc1ccccc1OCC(=O)OCC(=O)NC1CCCCCC1	/	/	/	1	-3	i	/	/
Cc1cccc(-c2n[nH]c(=S)n2/N=C/c2ccc(C)s2)c1	29	2	i	12*	5	i	0	4
CCCCOc1ccccc1/C=N/NC(=O)CC#N	-2	2	i	-2	7	i	/	/
CCc1ccc(C(O)c2ncc(-c3cccc(C(F)(F)F)c3)[nH]2)cc1 (centres undefined)	/	/	/	13*	8	/	10*	9
Cc1cccc(C(O)c2ncc(-c3cccc(C(F)(F)F)c3)[nH]2)c1C (centres undefined)	/	/	/	4	12	/	/	/
N#Cc1ccc(S(=O)(=O)N2CCC(C(=O)N3CCN(Cc4ccc5c(c4)OCO5)CC3)CC2)cc1	3	-2	/	-2	9	i	/	/
CC1(C)CC(=O)C=C(c2ccc(COC(=O)Cc3ccccc3)cc2)C1=O	/	/	/	2	3	/	/	/
COc1ccccc1C(=O)COC(=O)c1cc(=O)[nH]c2ccccc12	3	-5	i	2	1	i	/	/
CC1(C)C(=O)Nc2ccccc2N1C(=O)COC(=O)c1cc(S(C)(=O)=O)ccc1Cl	/	/	/	-2	23	i	/	/
COc1ccc(/C=N/Nc2cc(N(C)C)nc(N(C)C)n2)cc1	-9	/	i	1	4	i	/	/
CC(=O)c1ccc(OCc2cc(C(=O)NCCc3ccc(Cl)cc3)no2)cc1	-9	-1	i	14*	20	i	-2	5
Cc1ccc(-c2csc(NC(=O)CSc3nc(C)cc(=O)[nH]3)n2)cc1	19	-4	i	/	/	/	/	/
CC(=O)c1ccccc1C(=O)N1CCC(n2nccc2NC(=O)C2CC2)CC1	-13	-26	i	1	-2	i	/	/
COc1ccc(CCNC(=O)Nc2nnc([C@@H]3C[C@H](O)[C@@H](CO)O3)s2)cc1OC	/	/	/	0	-5	/	/	/
C#CCn1c(=NC(=O)c2ccco2)sc2cccc(Cl)c21	-11	8	i	33*	-8	i	5	11
CCn1cc(C(=O)NC(C)C23CC4CC(CC(C4)C2)C3)cn1 (centres undefined)	-3	1	i	0	24	i	/	/
c1ccc(N2CC3COc4ccccc4C3=N2)cc1 (centres undefined)	/	/	/	2	0	i	/	/
Cc1ccc(-c2nc(NC(=O)CSc3nnc4scc(-c5ccccc5)n34)ns2)cc1	4	35	i	2	22	i	/	/
SMILES	CSC inhib	Beta cell apopt	ANO1 block	MC4R barr agon	MC4R antagonist	ANO1 activ	MC4R barr conf	MOR DOR agonist
COc1ccccc1C(=O)NCc1ccco1	-11	-4	i	-1	1	i	/	/
FC(F)Sc1ccc(NC(=S)NC(c2ccccc2)c2ccccc2)cc1	9	37	i	9.6*	13	i	4	9
COc1ccc(CCNC(=O)CCSc2nc(-c3ccco3)cc(C(F)(F)F)n2)cc1	/	-1	i	18*	-1	i	-1	2
CCCOc1ccc(N2C(=O)CC(NNC(=O)c3ccc(COc4ccccc4)o3)C2=O)cc1 (centres undefined)	-3	11	i	13*	21	i	5	7
CCCCN1C(=O)C2(NNc3ccccc3O2)c2ccccc21 (centres undefined)	11	0	i	3	22	i	/	/
COc1ccc(-c2nc(=S)c3ccc4ccccc4c3[nH]2)cc1	/	/	/	12*	-2	i	-1	1
O=C(N/C=N/OCc1ccc(Cl)cc1Cl)NOCc1c(Cl)cccc1Cl	68	9	i	12*	-11	i	8	3
CC(C)OC(=O)c1c(NC(=O)Cn2cnc([N+](=O)[O-])n2)sc2c1CCCC2	5	-9	i	9.9*	11	i	0	4
O=S(=O)(c1cccc2nsnc12)N1CCCCC1	-6	-7	i	1	-1	i	/	/
Cc1oc2cc3oc(=O)cc(C)c3cc2c1C	-5	2	i	0	-4	i	/	/
O=C(CCc1ccccc1)N/N=C\c1cc2c(cc1Br)OCO2	14	5	i	0	11	i	/	/
O=C(Nc1cccc(F)c1)c1c(O)c2ccccc2[nH]c1=O	8	2	i	-2	9	i	/	/
CCc1ccc2c(c1)cc(CN(C(=S)Nc1ccccc1C)C1CC1)c1nnnn12	12	-3	i	12*	7	i	4	2
CCN(C(=O)CCc1nnc2ccc(NCc3ccco3)nn12)c1ccccc1	-6	/	i	-3	7	i	/	/
CC1Sc2ccc(C(=O)O)cc2NC1=O (centres undefined)	2	-1	i	0	0	i	/	/
